The text below walks through data of ChEMBL document CHEMBL1127367, “Antiproliferative properties of polyamine analogues: a structure-activity study” (J Med Chem, 1994).

Assay [1] concerns the target Spermidine/spermine N(1)-acetyltransferase (SAT) (Mus musculus) (UniProt Q6P8J2+P48026). In words: […] spermidine/spermine N1-Acetyltransferase (SSAT) activity. In kind it is functional. Also on record: concentration or dose not given beside the values.
Assay [2] concerns L1210. The assay can be described thus: Compound level in L1210 cells after 48 hours of incubation at initial concentration of 3 uM is expressed as nmol/10e6 cells. In kind it is functional, Mus musculus. In a few lines:
(§1)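 Murine L1210 leukemia cells were kept in logarithmic growth as a suspension in RPMI-1640 with 10% NuSerum, 2% HEPES-MOPS buffer and 1 mM aminoguanidine, at 37 °C under 5% CO2. Log-phase cells were exposed to the analogue for 48 h. Intracellular analogue content is reported per 10^6 cells.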

The subject of assay [3] is L1210. In words: Compound was evaluated for its impact on spermine levels after 48 hr at concentration 15 uM. In kind it is functional, Mus musculus. In a few lines: (§2)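 Murine L1210 leukemia cells in log-phase suspension (RPMI-1640, 10% NuSerum, 2% HEPES-MOPS, 1 mM aminoguanidine, 37 °C, 5% CO2) exposed to analogue for 48 h. Cells washed twice in cold RPMI-1640, extracted with 0.6 N perchloric acid, and polyamines quantified by HPLC. Spermine is reported as % of untreated control.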

For assay [4], the system named is L1210. The assay can be described thus: Compound was evaluated for its impact on spermidine levels after 48 hr at concentration 15 uM. The format is functional, Mus musculus. In a few lines:
(§3)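 L1210 suspension cultures were grown in RPMI-1640 with 10% NuSerum, 2% HEPES-MOPS and 1 mM aminoguanidine (37 °C, 5% CO2). Log-phase cells were treated for 48 h, then washed twice in cold RPMI-1640 and pelleted. Pellets were extracted with 0.6 N perchloric acid, and supernatants were held at −20 °C until HPLC. Polyamine levels are given as % of untreated controls.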

The subject of assay [5] is L1210. The assay can be described thus: Compound level in L1210 cells after 48 hours of incubation at initial concentration of 15 uM is expressed as nmol/10e6 cells. The format is functional, Mus musculus. In short, it runs like this:
as §1

In assay [6] the test system is L1210. The assay can be described thus: Compound was evaluated for its impact on spermine levels after 48 hr at concentration 3 uM. The format is functional, Mus musculus. In short, it runs like this: as §2
For assay [7], the target named is T1, Ornithine decarboxylase (Mus musculus) (UniProt P00860).
T1 sequence (whole entry): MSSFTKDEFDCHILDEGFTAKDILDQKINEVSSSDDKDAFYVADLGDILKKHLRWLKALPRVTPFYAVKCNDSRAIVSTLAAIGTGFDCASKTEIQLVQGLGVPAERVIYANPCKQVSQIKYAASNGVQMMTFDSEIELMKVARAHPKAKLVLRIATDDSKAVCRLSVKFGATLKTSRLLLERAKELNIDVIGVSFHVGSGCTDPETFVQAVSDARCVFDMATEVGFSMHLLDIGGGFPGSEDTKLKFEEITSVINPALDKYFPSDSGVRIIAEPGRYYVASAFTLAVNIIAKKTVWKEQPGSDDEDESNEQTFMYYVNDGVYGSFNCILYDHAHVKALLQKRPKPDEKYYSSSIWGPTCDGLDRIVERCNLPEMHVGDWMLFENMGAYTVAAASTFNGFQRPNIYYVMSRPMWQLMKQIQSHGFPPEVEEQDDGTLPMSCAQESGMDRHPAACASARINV
In words: Inhibition of ornithine decarboxylase (ODC) activity. In kind it is functional. Also on record: concentration or dose not given beside the values.

For assay [8], the system named is L1210. The assay can be described thus: Compound was evaluated for its impact on spermidine levels after 48 hr at concentration 3 uM. The format is functional, Mus musculus. In a few lines:
as §3

Assay [9] relates to L1210. The assay can be described thus: Inhibition of radiolabeled spermidine uptake into L1210 cells in vitro. In kind it is functional, cell-based, Mus musculus.
The target of assay [10] is T2, S-adenosylmethionine decarboxylase proenzyme 1 (Mus musculus) (UniProt P0DMN7).
T2 sequence (whole entry): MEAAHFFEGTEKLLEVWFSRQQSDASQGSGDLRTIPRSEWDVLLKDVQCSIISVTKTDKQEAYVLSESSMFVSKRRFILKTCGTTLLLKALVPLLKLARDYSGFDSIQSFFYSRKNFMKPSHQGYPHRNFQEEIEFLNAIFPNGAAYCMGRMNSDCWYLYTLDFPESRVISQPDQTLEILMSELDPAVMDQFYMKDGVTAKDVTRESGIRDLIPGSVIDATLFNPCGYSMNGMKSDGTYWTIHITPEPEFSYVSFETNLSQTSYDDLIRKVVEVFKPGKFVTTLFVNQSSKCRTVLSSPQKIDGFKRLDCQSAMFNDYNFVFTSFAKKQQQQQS
The assay can be described thus: Inhibition of S-Adenosyl-methionine decarboxylase (AdoMetDC) activity. In kind it is functional. Also on record: concentration or dose not given beside the values.

The test system of assay [11] is L1210. The assay can be described thus: Compound was evaluated for its impact on putrescine (Put) levels after 48 hr at concentration 15 uM. In kind it is functional, Mus musculus. In a few lines: as §3
Assay [12] has as its system L1210. In words: Compound was evaluated for its impact on putrescine (Put) levels after 48 hr at concentration 3 uM. The format is functional, Mus musculus. In short, it runs like this: as §3
For assay [13], the system named is L1210. In words: Compound was evaluated for its impact on spermine […] levels after 48 hr at concentration 10 uM. The format is functional, Mus musculus. In a few lines: as §3
Assay [14] concerns L1210. The assay can be described thus: Compound was evaluated for its impact on putrescine (Put) levels after 48 hr at concentration 100 uM. In kind it is functional, Mus musculus.
Assay [15] relates to L1210. The assay can be described thus: Compound was evaluated for its impact on putrescine (Put) levels after 48 hr at concentration 10 uM. The format is functional, Mus musculus. In short, it runs like this: as §3
The test system of assay [16] is L1210. The assay can be described thus: Compound level in L1210 cells after 48 hours of incubation at initial concentration of 500 uM is expressed as nmol/10e6 cells. The format is functional, Mus musculus. More on the design: unit: nmol/10^6 cells.
For assay [17], the system named is L1210. The assay can be described thus: Compound was evaluated for its impact on spermidine levels after 48 hr at concentration 100 uM. The format is functional, Mus musculus.
The subject of assay [18] is L1210. In words: In vitro inhibition of L1210 growth after 96 hours. Conditions: Mus musculus, L1210, 96 h. The format is functional, cell-based. In short, it runs like this:
(§4)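 Log-phase L1210 cultures (0.5–1.0 × 10^5 cells/mL) treated with analogue diluted in sterile water and filter-sterilized. After 48 h, cells were reseeded and grown a further 48 h for the 96 h point. Cells counted by Coulter counter. % growth = (treated − inoculum)/(untreated − inoculum) × 100.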

Assay [19] concerns L1210. In words: Compound was evaluated for its impact on spermine levels after 48 hr at concentration 100 uM. The format is functional, Mus musculus.
Assay [20] relates to L1210. The assay can be described thus: Compound was evaluated for its impact on spermidine levels after 48 hr at concentration 10 uM. The format is functional, Mus musculus. In short, it runs like this:
as §3

Assay [21] addresses T1, Ornithine decarboxylase (Mus musculus). The assay can be described thus: Effect of compound on ornithine decarboxylase (ODC) activity expressed as percent of untreated control for ODC (1 uM at 4 h(or 48h)). In a few lines:
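L1210 cells exposed to 1 μM analogue for 4 h, or for 48 h in some cases. ODC activity measured as 14CO2 released from [14C]carboxyl-labeled L-ornithine and expressed as % of untreated control.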

For assay [22], the system named is L1210. The assay can be described thus: In vitro inhibition of L1210 growth after 48 hours. In kind it is functional, cell-based. Conditions: Mus musculus, L1210, 48 h. In a few lines:
as §4

Assay [23] has as its system L1210. The assay can be described thus: Compound level in L1210 cells after 48 hours of incubation at initial concentration of 100 uM is expressed as nmol/10e6 cells. In kind it is functional, Mus musculus. Also on record: unit: nmol/10^6 cells.
Assay [24] concerns L1210. The assay can be described thus: Compound was evaluated for its impact on spermidine levels after 48 hr at concentration 0.3 uM. In kind it is functional, Mus musculus. In a few lines: as §3
Assay [25] concerns L1210. In words: Compound level in L1210 cells after 48 hours of incubation at initial concentration of 1.5 uM is expressed as nmol/10e6 cells. In kind it is functional, Mus musculus. In a few lines: as §1
Assay [26] concerns L1210. The assay can be described thus: Compound was evaluated for its impact on spermidine levels after 48 hr at concentration 1.5 uM. The format is functional, Mus musculus. In a few lines:
as §3

For assay [27], the system named is L1210. In words: Compound was evaluated for its impact on putrescine (Put) levels after 48 hr at concentration 1.5 uM. The format is functional, Mus musculus. In short, it runs like this: as §3
In assay [28] the test system is S-adenosylmethionine decarboxylase (Mus musculus). The assay can be described thus: Effect of compound on S-Adenosyl-methionine decarboxylase (AdoMetDC) activity expressed as percent of untreated control for (AdoMetDC) (1 uM at 6 hr).
Assay [29] concerns L1210. The assay can be described thus: (§5) Compound was evaluated for its impact on spermine levels uM. In kind it is functional, Mus musculus.
For assay [30], the system named is L1210. The assay is described as §5. In kind it is functional, Mus musculus. This is another data set of the same source.
The test system of assay [31] is L1210. The assay can be described thus: Compound level in L1210 cells after 48 hours of incubation at initial concentration of 0.3 uM is expressed as nmol/10e6 cells. In kind it is functional, Mus musculus. In a few lines: as §1
The subject of assay [32] is L1210. In words: Compound was evaluated for its impact on putrescine (Put) levels after 48 hr at concentration 0.3 uM. In kind it is functional, Mus musculus. In a few lines: as §3
Assay [33] has as its system L1210. In words: Compound was evaluated for its impact on spermine levels after 48 hr at concentration 0.3 uM. In kind it is functional, Mus musculus. In a few lines: as §3
Assay [34] deals with L1210. In words: Compound was evaluated for its impact on spermine levels after 48 hr at concentration 1.5 uM. In kind it is functional, Mus musculus. In a few lines:
as §2

Sequence of Spermidine/spermine N(1)-acetyltransferase (SAT) (Mus musculus) (P48026 whole entry, looked up): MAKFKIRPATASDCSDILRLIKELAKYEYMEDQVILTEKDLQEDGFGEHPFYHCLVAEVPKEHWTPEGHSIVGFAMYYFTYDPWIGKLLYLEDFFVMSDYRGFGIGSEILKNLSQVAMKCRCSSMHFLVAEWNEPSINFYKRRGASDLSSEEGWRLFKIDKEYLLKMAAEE
Sequence of Spermidine/spermine N(1)-acetyltransferase (SAT) (Mus musculus) (Q6P8J2 whole entry, looked up): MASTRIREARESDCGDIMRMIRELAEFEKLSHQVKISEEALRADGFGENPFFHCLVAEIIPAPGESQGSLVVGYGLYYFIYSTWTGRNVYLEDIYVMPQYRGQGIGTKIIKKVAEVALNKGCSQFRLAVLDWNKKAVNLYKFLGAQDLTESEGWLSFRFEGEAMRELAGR

On to `CCCNCCCNCCCCNCCCNCCC`, for which the Activity was determined as 500% in [1]; 1.12 in the assay on L1210 [2]; 1.09 with L1210 [5]; 52% in assay [7]; 72% in assay [10]. For the same compound, the Polyamine in the assay with L1210 [3] is on record as 43%; in the assay with L1210 [4], 9%; with L1210 [6], 64%; with L1210 [8] it was 18%; with L1210 [11], 0%; in the assay with L1210 [12] it was 0%. The affinity with L1210 [9] corresponds to a Ki of 2300 nM.

As for `CCNCCCNCCCNCCCNCC` [BIS(ETHYL)NORSPERMINE], the Activity in assay [1] was 1500%; with L1210 [16], 1.59; in assay [21], 10%; in the assay with L1210 [23], 2.44; in assay [10], 42%. In addition, the Polyamine in the assay with L1210 [13] is on record as 31%; with L1210 [14] it was 0%; in the assay with L1210 [15], 30%; in the assay with L1210 [17], 6%; in the assay with L1210 [19], 30%; with L1210 [20], 14%. Besides, the half-inhibitory concentration (IC50) is 2000 nM in the assay on L1210 [18] and above 100000 nM in the assay on L1210 [22]. Also, the affinity in the assay on L1210 [9] corresponds to a Ki of 17000 nM.

Take `CCNCCCCNCCCCCNCCCCNCC`: the Activity was 120% in [1]; 0.72 in the assay on L1210 [25]; 20% in [7]; 39% in [28]; 0.26 in the assay with L1210 [31]. For the same compound, the Polyamine is reported as 61% with L1210 [24]; 5% in the assay on L1210 [26]; 0% in the assay with L1210 [27]; 31% in the assay with L1210 [29]; 70% in the assay on L1210 [30]; 44% in the assay with L1210 [32]. The figures for the IC50 in the assay on L1210 [18] and in the assay on L1210 [22] were 35 nM and 300 nM, respectively. Also, the Ki in the assay on L1210 [9] worked out at 6000 nM.

On to `CCNCCCCNCCCCNCCCNCC`, for which the Activity in assay [1] stood at 370%; in the assay with L1210 [25] it was 0.64; in assay [7], 5%; in the assay with L1210 [31], 0.27; in assay [10], 37%. Further, the Polyamine in the assay on L1210 [24] came out at 47%; in the assay on L1210 [33], 65%; in the assay with L1210 [26], 0%; with L1210 [27] it was 0%; in the assay with L1210 [34] it was 18%; with L1210 [32], 40%. Also, the IC50 in the assay with L1210 [18] amounted to 80 nM; with L1210 [22], 300 nM. The same compound showed a Ki with L1210 [9] of 8000 nM.

As usually defined, the Ki is the equilibrium dissociation constant of an inhibitor or competing ligand from its target. What is called IC50 is the concentration needed to halve the response being measured.
